# Key:
# Type in all cases: functional
# Saccharomyces cerevisiae [1] = experiment: Antifungal activity against VMA7 gene knockout Saccharomyces cerevisiae mutant after 48 hrs by microtiter plate method
# Outline: (§1)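 Yeast deletion mutants grown in YPD in microtiter wells for 48 h at 30 °C. For the retest, 5 µL fivefold serial dilutions of stationary-phase cultures were spotted on YPD with or without compound, and growth was compared with BY4741 after 48 h at 30 °C.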
# Saccharomyces cerevisiae [2] = experiment: Ratio of MIC for wild type Saccharomyces cerevisiae BY4741 to MIC for YKL118W gene knockout Saccharomyces cerevisiae mutant
# Saccharomyces cerevisiae [3] = experiment: Antifungal activity against wild type Saccharomyces cerevisiae BY4741 after 48 hrs by microtiter plate method; details: BY4741, 48 h; outline: as §1
# Saccharomyces cerevisiae [4] = experiment: Antifungal activity against GET2 gene knockout Saccharomyces cerevisiae mutant after 48 hrs by microtiter plate method; outline: as §1
# Saccharomyces cerevisiae [5] = experiment: Ratio of MIC for wild type Saccharomyces cerevisiae BY4741 to MIC for AMD1 gene knockout Saccharomyces cerevisiae mutant
# Saccharomyces cerevisiae [6] = experiment: Ratio of MIC for wild type Saccharomyces cerevisiae BY4741 to MIC for CUP5 gene knockout Saccharomyces cerevisiae mutant
# Saccharomyces cerevisiae [7] = experiment: Antifungal activity against SPT7 gene knockout Saccharomyces cerevisiae mutant after 48 hrs by microtiter plate method; outline: as §1
# Saccharomyces cerevisiae [8] = experiment: Antifungal activity against AMD1 gene knockout Saccharomyces cerevisiae mutant after 48 hrs by microtiter plate method; outline: as §1
# Candida albicans [9] = experiment: Antifungal activity against Candida albicans assessed as fungus survival rate at 5 ug/mL in presence of ascorbic acid
# Outline: (§2)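 Overnight C. albicans YPD culture diluted in PBS (~2 × 10⁶ cells/mL) and treated with compound in 2% DMSO, with or without 80 mM ascorbic acid, for 5 h at 37 °C. CFU counted, and percentage survival taken against the 2% DMSO control.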
# Saccharomyces cerevisiae [10] = experiment: Antifungal activity against HTL1 gene knockout Saccharomyces cerevisiae mutant after 48 hrs by microtiter plate method; outline: as §1
# Saccharomyces cerevisiae [11] = experiment: Antifungal activity against REG1 gene knockout Saccharomyces cerevisiae mutant after 48 hrs by microtiter plate method; outline: as §1
# Candida albicans [12] = experiment: Antifungal activity against Candida albicans CAI4
# Outline: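 C. albicans CAI4 overnight YPD culture diluted in PBS (~2 × 10⁶ cells/mL) and exposed to a range of compound concentrations in 2% DMSO for 5 h at 37 °C, then CFU counted. Survival is the CFU ratio against the 2% DMSO control. MFC is the lowest concentration giving <0.1% survival.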
# Saccharomyces cerevisiae [13] = experiment: Ratio of MIC for wild type Saccharomyces cerevisiae BY4741 to MIC for VMA7 gene knockout Saccharomyces cerevisiae mutant
# Saccharomyces cerevisiae [14] = experiment: Antifungal activity against VPS15 gene knockout Saccharomyces cerevisiae mutant after 48 hrs by microtiter plate method; outline: as §1
# Saccharomyces cerevisiae [15] = experiment: Ratio of MIC for wild type Saccharomyces cerevisiae BY4741 to MIC for VPH2 gene knockout Saccharomyces cerevisiae mutant
# Saccharomyces cerevisiae [16] = experiment: Ratio of MIC for wild type Saccharomyces cerevisiae BY4741 to MIC for SPT7 gene knockout Saccharomyces cerevisiae mutant
# Saccharomyces cerevisiae [17] = experiment: Ratio of MIC for wild type Saccharomyces cerevisiae BY4741 to MIC for ADA2 gene knockout Saccharomyces cerevisiae mutant
# Saccharomyces cerevisiae [18] = experiment: Ratio of MIC for wild type Saccharomyces cerevisiae BY4741 to MIC for HTL1 gene knockout Saccharomyces cerevisiae mutant
# Saccharomyces cerevisiae [19] = experiment: Ratio of MIC for 3,5-dichloro-6-(chloromethyl)-1-phenylpyrazin-2(1H)-one-resistant Saccharomyces cerevisiae mutant to MIC for wild type Saccharomyces cerevisiae BY4741
# Saccharomyces cerevisiae [20] = experiment: Antifungal activity against VPH2 gene knockout Saccharomyces cerevisiae mutant after 48 hrs by microtiter plate method; outline: as §1
# Saccharomyces cerevisiae [21] = experiment: Antifungal activity against ADA2 gene knockout Saccharomyces cerevisiae mutant after 48 hrs by microtiter plate method; outline: as §1
# Saccharomyces cerevisiae [22] = experiment: Ratio of MIC for wild type Saccharomyces cerevisiae BY4741 to MIC for GET2 gene knockout Saccharomyces cerevisiae mutant
# Saccharomyces cerevisiae [23] = experiment: Antifungal activity against 3,5-dichloro-6-(chloromethyl)-1-phenylpyrazin-2(1H)-one-resistant Saccharomyces cerevisiae mutant after 48 hrs by microtiter plate method
# Saccharomyces cerevisiae [24] = experiment: Ratio of MIC for wild type Saccharomyces cerevisiae BY4741 to MIC for REG1 gene knockout Saccharomyces cerevisiae mutant
# Saccharomyces cerevisiae [25] = experiment: Antifungal activity against CUP5 gene knockout Saccharomyces cerevisiae mutant after 48 hrs by microtiter plate method; outline: as §1
# Candida albicans [26] = experiment: Antifungal activity against Candida albicans assessed as fungus survival rate at 5 ug/mL in absence of ascorbic acid; outline: as §2
# Saccharomyces cerevisiae [27] = experiment: Ratio of MIC for wild type Saccharomyces cerevisiae BY4741 to MIC for VPS15 gene knockout Saccharomyces cerevisiae mutant
# Saccharomyces cerevisiae [28] = experiment: Antifungal activity against YKL118W gene knockout Saccharomyces cerevisiae mutant after 48 hrs by microtiter plate method; outline: as §1
# Candida albicans [29] = experiment: Induction of reactive oxygen species production in Candida albicans assessed as corrected fluorescence value at 100 ug/mL after 3 hrs by fluorescence assay
# Outline: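 C. albicans grown overnight in YPD at 37 °C and resuspended in PBS. Cells mixed with a 100 µg/mL compound solution in 10% DMSO (DMSO alone as control) and held 1 h at 37 °C. 2',7'-dichlorofluorescin diacetate then added; fluorescence read after 3 h (ex 485/em 525 nm). A compound-plus-probe blank without cells was subtracted to give the corrected value.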
smiles,measurement,setting,value
O=c1c(Cl)nc(Cl)c(CCl)n1-c1ccccc1,MIC,Saccharomyces cerevisiae [1],0.5 µg/mL
same,Ratio,Saccharomyces cerevisiae [2],5
same,MIC,Saccharomyces cerevisiae [3],2.5 µg/mL
same,MIC,Saccharomyces cerevisiae [4],0.5 µg/mL
same,Ratio,Saccharomyces cerevisiae [5],5
same,Ratio,Saccharomyces cerevisiae [6],5
same,MIC,Saccharomyces cerevisiae [7],0.5 µg/mL
same,MIC,Saccharomyces cerevisiae [8],0.5 µg/mL
same,Activity,Candida albicans [9],64%
same,MIC,Saccharomyces cerevisiae [10],0.5 µg/mL
same,MIC,Saccharomyces cerevisiae [11],0.5 µg/mL
same,MFC,Candida albicans [12],5 µg/mL
same,Ratio,Saccharomyces cerevisiae [13],5
same,MIC,Saccharomyces cerevisiae [14],0.5 µg/mL
same,Ratio,Saccharomyces cerevisiae [15],5
same,Ratio,Saccharomyces cerevisiae [16],5
same,Ratio,Saccharomyces cerevisiae [17],5
same,Ratio,Saccharomyces cerevisiae [18],5
same,Ratio,Saccharomyces cerevisiae [19],5
same,MIC,Saccharomyces cerevisiae [20],0.5 µg/mL
same,MIC,Saccharomyces cerevisiae [21],0.5 µg/mL
same,Ratio,Saccharomyces cerevisiae [22],5
same,MIC,Saccharomyces cerevisiae [23],12.5 µg/mL
same,Ratio,Saccharomyces cerevisiae [24],5
same,MIC,Saccharomyces cerevisiae [25],0.5 µg/mL
same,Activity,Candida albicans [26],0.009%
same,Ratio,Saccharomyces cerevisiae [27],5
same,MIC,Saccharomyces cerevisiae [28],0.5 µg/mL
O=c1c(Cl)nc(Cl)cn1CC1CCCCC1,MFC,Candida albicans [12],100 µg/mL
O=c1c(-c2ccccc2)nc(Cl)c(CCl)n1-c1ccccc1,Activity,Candida albicans [29],>500
same,MFC,Candida albicans [12],> 100 µg/mL
COCCn1c(-c2ccccc2)c(Cl)nc(Cl)c1=O,Activity,Candida albicans [29],>500
same,MFC,Candida albicans [12],> 100 µg/mL
COc1cccc(-c2c(Cl)nc(Cl)c(=O)n2C)c1,Activity,Candida albicans [29],>500
same,MFC,Candida albicans [12],> 100 µg/mL
O=c1c(Cl)nc(Cl)cn1-c1ccccc1,MFC,Candida albicans [12],10 µg/mL
O=c1c(Cl)nc(Cl)cn1CCc1ccccc1,MFC,Candida albicans [12],50 µg/mL
Cc1ccccc1-c1c(Cl)nc(Cl)c(=O)n1-c1ccccc1,Activity,Candida albicans [29],>500
same,MFC,Candida albicans [12],> 100 µg/mL
COc1ccc(Cn2c(-c3ccc(OC)cc3)c(Cl)nc(Cl)c2=O)cc1,Activity,Candida albicans [29],>500
same,MFC,Candida albicans [12],> 100 µg/mL
COc1ccc(-c2c(Cl)nc(Cl)c(=O)n2-c2ccccc2)cc1,MFC,Candida albicans [12],> 100 µg/mL
COc1ccc(-n2cc(Cl)nc(Cl)c2=O)cc1,MFC,Candida albicans [12],10 µg/mL
COc1ccc(Cn2c(C)c(Cl)nc(Cl)c2=O)cc1,MFC,Candida albicans [12],> 100 µg/mL
O=c1c(Cl)nc(Cl)cn1C1CCCCC1,Activity,Candida albicans [29],>500
same,MFC,Candida albicans [12],> 100 µg/mL
COc1ccc(Cn2cc(Cl)nc(Cl)c2=O)cc1,MFC,Candida albicans [12],50 µg/mL
O=c1c(Cl)nc(Cl)c(CBr)n1-c1ccccc1,MFC,Candida albicans [12],5 µg/mL
COc1ccccc1-c1c(Cl)nc(Cl)c(=O)n1-c1ccccc1,Activity,Candida albicans [29],< 100
same,MFC,Candida albicans [12],> 100 µg/mL
COc1ccccc1Cn1c(Cc2ccccc2)c(Cl)nc(Cl)c1=O,MFC,Candida albicans [12],> 100 µg/mL
COc1nc(Cl)c(CCl)n(-c2ccccc2)c1=O,Activity,Candida albicans [29],>500
same,MFC,Candida albicans [12],> 100 µg/mL
Cc1c(Cl)nc(Cl)c(=O)n1-c1ccccc1,MFC,Candida albicans [12],> 100 µg/mL
COC(=O)c1ccc(-c2c(Cl)nc(Cl)c(=O)n2-c2ccccc2)cc1,MFC,Candida albicans [12],> 100 µg/mL
O=c1c(Cl)nc(Cl)cn1Cc1ccccc1,MFC,Candida albicans [12],50 µg/mL
Cc1c(Cl)nc(Cl)c(=O)n1Cc1ccccc1,Activity,Candida albicans [29],>500
same,MFC,Candida albicans [12],> 100 µg/mL

# From ChEMBL document CHEMBL1152399, “Synthesis and fungicidal activity of 3,5-dichloropyrazin-2(1H)-one derivatives” (2009)
